Blank lines part the entries; values can stand above or below the compound they belong to.
Experiments:
[1] = Activity against [Ca2+]-ATPase in rabbit white skeletal muscle sarcoplasmic reticulum vesicles
Oryctolagus cuniculus [2] = species on record: Oryctolagus cuniculus; assay: Inhibition of the [Ca2+]-ATPase by coincubation of the enzyme with the Thapsigargin (activity=53.9) along with the compound at 100 nM concentration; set-up: scale not given: the % may be the effect or the level left
Oryctolagus cuniculus [3] = species on record: Oryctolagus cuniculus; assay: Inhibition of the [Ca2+]-ATPase by coincubation of the enzyme with the Thapsigargin (activity=53.9) along with the compound at 20 nM concentration; set-up: scale not given: the % may be the effect or the level left
Oryctolagus cuniculus [4] = species on record: Oryctolagus cuniculus; assay: Inhibition of the [Ca2+]-ATPase by the compound (100 nM) was determined by the decrease in rate of formation of inorganic phosphate compared to control; set-up: scale not given: the % may be the effect or the level left
How it was run: (§1)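 Leaky SR vesicles (5 μg/mL protein) from New Zealand white rabbit hind-leg muscle in pH 7.0 buffer: KCl 120 mM, MOPS 25 mM, EGTA 0.5 mM, CaCl2 0.44 mM, MgCl2 2 mM, A23187 1 μM. Compound added in DMSO (<1%), 5 min preincubation at 30 °C, then ATP 1 mM final. Pi read by malachite green at ≥8 time points; rate from slope.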

Oryctolagus cuniculus [5] = species on record: Oryctolagus cuniculus; assay: Inhibition of the [Ca2+]-ATPase by the compound (1 nM) was determined by the decrease in rate of formation of inorganic phosphate compared to control; set-up: scale not given: the % may be the effect or the level left
How it was run: as §1

Oryctolagus cuniculus [6] = species on record: Oryctolagus cuniculus; assay: Inhibition of the [Ca2+]-ATPase by the compound (20 nM) was determined by the decrease in rate of formation of inorganic phosphate compared to control; set-up: scale not given: the % may be the effect or the level left
How it was run: as §1

Oryctolagus cuniculus [7] = species on record: Oryctolagus cuniculus; assay: Inhibition of the [Ca2+] - ATPase by coincubation of the enzyme with the Thapsigargin (activity=53.9) along with the compound at 1 nM concentration; set-up: scale not given: the % may be the effect or the level left
Oryctolagus cuniculus [8] = species on record: Oryctolagus cuniculus; assay: Inhibition of the [Ca2+]-ATPase by coincubation of the enzyme with the Thapsigargin (activity=56.5) along with the compound at 5000 nM concentration; set-up: scale not given: the % may be the effect or the level left
Oryctolagus cuniculus [9] = species on record: Oryctolagus cuniculus; assay: Inhibition of the [Ca2+]-ATPase by coincubation of the enzyme with the Thapsigargin (activity=56.5) along with the compound at 500 nM concentration; set-up: scale not given: the % may be the effect or the level left
Oryctolagus cuniculus [10] = species on record: Oryctolagus cuniculus; assay: Inhibition of the [Ca2+]-ATPase by the compound (5000 nM) was determined by the decrease in rate of formation of inorganic phosphate compared to control; set-up: scale not given: the % may be the effect or the level left
How it was run: as §1

Oryctolagus cuniculus [11] = species on record: Oryctolagus cuniculus; assay: Inhibition of the [Ca2+]-ATPase by the compound (500 nM) was determined by the decrease in rate of formation of inorganic phosphate compared to control; set-up: scale not given: the % may be the effect or the level left
How it was run: as §1

[12] = Activity against [Ca2+]-ATPase in rabbit white muscle sarcoplasmic reticulum vesicles
Oryctolagus cuniculus [13] = species on record: Oryctolagus cuniculus; assay: Inhibition of the [Ca2+]-ATPase by coincubation of the enzyme with the Thapsigargin (activity=56.5) along with the compound at 100 nM concentration; set-up: scale not given: the % may be the effect or the level left
Oryctolagus cuniculus [14] = species on record: Oryctolagus cuniculus; assay: Inhibition of the [Ca2+]-ATPase by coincubation of the enzyme with the Thapsigargin (activity=53.3) along with the compound at 100 nM concentration; set-up: scale not given: the % may be the effect or the level left
Oryctolagus cuniculus [15] = species on record: Oryctolagus cuniculus; assay: Inhibition of the [Ca2+]-ATPase by coincubation of the enzyme with the Thapsigargin (activity=53.3) along with the compound at 1 nM concentration; set-up: scale not given: the % may be the effect or the level left
Oryctolagus cuniculus [16] = species on record: Oryctolagus cuniculus; assay: Inhibition of the [Ca2+]-ATPase by coincubation of the enzyme with the Thapsigargin (activity=53.3) along with the compound at 20 nM concentration; set-up: scale not given: the % may be the effect or the level left
Oryctolagus cuniculus [17] = species on record: Oryctolagus cuniculus; assay: Inhibition of the [Ca2+]-ATPase by coincubation of the enzyme with the Thapsigargin (activity=56.7) along with the compound at 1000 nM concentration; set-up: scale not given: the % may be the effect or the level left
Oryctolagus cuniculus [18] = species on record: Oryctolagus cuniculus; assay: Inhibition of the [Ca2+]-ATPase by coincubation of the enzyme with the Thapsigargin (activity=56.7) along with the compound at 50000 nM concentration; set-up: scale not given: the % may be the effect or the level left
Oryctolagus cuniculus [19] = species on record: Oryctolagus cuniculus; assay: Inhibition of the [Ca2+]-ATPase by the compound (10000 nM) was determined by the decrease in rate of formation of inorganic phosphate compared to control; set-up: scale not given: the % may be the effect or the level left
How it was run: as §1

Oryctolagus cuniculus [20] = species on record: Oryctolagus cuniculus; assay: Inhibition of the [Ca2+]-ATPase by the compound (1000 nM) was determined by the decrease in rate of formation of inorganic phosphate compared to control; set-up: scale not given: the % may be the effect or the level left
How it was run: as §1

Oryctolagus cuniculus [21] = species on record: Oryctolagus cuniculus; assay: Inhibition of the [Ca2+]-ATPase by the compound (50000 nM) was determined by the decrease in rate of formation of inorganic phosphate compared to control; set-up: scale not given: the % may be the effect or the level left
How it was run: as §1

Oryctolagus cuniculus [22] = species on record: Oryctolagus cuniculus; assay: Inhibition of the [Ca2+]-ATPase by coincubation of the enzyme with the Thapsigargin (activity=56.7) along with the compound at 10000 nM concentration; set-up: scale not given: the % may be the effect or the level left
Oryctolagus cuniculus [23] = species on record: Oryctolagus cuniculus; assay: Inhibition of the [Ca2+]-ATPase by the compound (30 nM) was determined by the decrease in rate of formation of inorganic phosphate compared to control; set-up: scale not given: the % may be the effect or the level left
How it was run: as §1

Oryctolagus cuniculus [24] = species on record: Oryctolagus cuniculus; assay: Inhibition of the [Ca2+]-ATPase by coincubation of the enzyme with the Thapsigargin (activity=49.4) along with the compound at 1 nM concentration; set-up: scale not given: the % may be the effect or the level left
Oryctolagus cuniculus [25] = species on record: Oryctolagus cuniculus; assay: Inhibition of the [Ca2+]-ATPase by the compound (200 nM) was determined by the decrease in rate of formation of inorganic phosphate compared to control; set-up: scale not given: the % may be the effect or the level left
How it was run: as §1

Oryctolagus cuniculus [26] = species on record: Oryctolagus cuniculus; assay: Inhibition of the [Ca2+]-ATPase by coincubation of the enzyme with the Thapsigargin (activity=49.4) along with the compound at 200 nM concentration; set-up: scale not given: the % may be the effect or the level left
Oryctolagus cuniculus [27] = species on record: Oryctolagus cuniculus; assay: Inhibition of the [Ca2+]-ATPase by coincubation of the enzyme with the Thapsigargin (activity=49.4) along with the compound at 30 nM concentration; set-up: scale not given: the % may be the effect or the level left

- IC50 [1]: 51.7 nM
Compound: C/C=C(/C)C(=O)O[C@H]1C(C)=C2[C@H]([C@@H]1OC(=O)CCCCC)[C@@](C)(OC(C)=O)C[C@H](OC(=O)CCC)[C@@]1(O)[C@H]2O[C@H]2O[C@]21C

- Control (Oryctolagus cuniculus [2]): 34.7%
- Control (Oryctolagus cuniculus [3]): 49.3%
- Control (Oryctolagus cuniculus [4]): 66.6%
- Control (Oryctolagus cuniculus [5]): 100%
- Control (Oryctolagus cuniculus [6]): 81.2%
- Control (Oryctolagus cuniculus [7]): 55.7%
- IC50 [1]: 157 nM
Compound: C/C=C(/C)C(=O)O[C@H]1C(C)=C2[C@H]([C@@H]1OC(=O)CCCCC)[C@@](C)(OC(C)=O)C[C@H](OC(=O)CCC)[C@@]1(O)[C@H]2O[C@H]2OC(C)(C)O[C@]21C

- Control (Oryctolagus cuniculus [8]): 24%
- Control (Oryctolagus cuniculus [9]): 49%
- Control (Oryctolagus cuniculus [4]): 97%
- Control (Oryctolagus cuniculus [10]): 53.7%
- Control (Oryctolagus cuniculus [11]): 87%
- IC50 [12]: 5.59 µM
- Control (Oryctolagus cuniculus [13]): 52.3%
Compound: C/C=C(/C)C(=O)O[C@H]1C(C)=C2[C@H]([C@@H]1OC(=O)CCCCC)[C@@](C)(O)C[C@H](OC(=O)CCC)[C@@]1(O)[C@H]2O[C@H]2OC(C)(C)O[C@]21C

- IC50 [1]: 24.1 nM
Compound: C/C=C(/C)C(=O)O[C@H]1C(C)=C2[C@H]([C@@H]1OC(=O)CCCCC)[C@@](C)(OC(C)=O)C[C@H](OC(=O)CCC)[C@@]1(O)[C@H]2O[C@H]2O[C@H](OCC)O[C@]21C

Second part, the compound before the results:

Compound: C/C=C(/C)C(=O)O[C@H]1C(C)=C2[C@H]([C@@H]1OC(=O)CCCCC)[C@@](C)(OC(C)=O)C[C@H](OC(=O)CCC)[C@@]1(O)[C@H]2O[C@@H](O)[C@@]1(C)O.C/C=C(/C)C(=O)O[C@H]1C(C)=C2[C@H]([C@@H]1OC(=O)CCCCC)[C@@](C)(OC(C)=O)C[C@H](OC(=O)CCC)[C@@]1(O)[C@H]2O[C@H](O)[C@@]1(C)O
- IC50 [1]: 15.6 nM

Compound: C/C=C(/C)C(=O)O[C@H]1C(C)=C2[C@H]([C@@H]1OC(=O)CCCCC)[C@@](C)(OC(C)=O)C[C@H](OC(=O)CCC)[C@@]1(O)[C@H]2O[C@H](OCC)[C@@]1(C)O
- IC50 [1]: 11.2 nM

Compound: C/C=C(/C)C(=O)O[C@H]1C(C)=C2[C@H]([C@@H]1OC(=O)CCCCC)[C@@](C)(OC(C)=O)C[C@H](OC(=O)CCC)[C@@]1(O)[C@H]2O[C@@H](OC(C)=O)[C@@]1(C)O
- IC50 [1]: 18.4 nM

Compound: C/C=C(/C)C(=O)O[C@H]1C(C)=C2[C@H]([C@@H]1OC(=O)CCCCC)[C@@](C)(OC(C)=O)C[C@H](OC(=O)CCC)[C@@]1(O)[C@H]2O[C@H]2O[C@@H](OCC)O[C@]21C
- Control (Oryctolagus cuniculus [14]): 36.8%
- Control (Oryctolagus cuniculus [15]): 52.5%
- Control (Oryctolagus cuniculus [16]): 41.6%
- Control (Oryctolagus cuniculus [4]): 78.6%
- Control (Oryctolagus cuniculus [5]): 101%
- Control (Oryctolagus cuniculus [6]): 98.4%
- IC50 [1]: 388 nM

Compound: C/C=C(/C)C(=O)O[C@H]1C(C)=C2[C@H]([C@@H]1O)[C@@](C)(O)C[C@H](OC(=O)CCC)[C@@]1(O)[C@H]2O[C@H]2OC(C)(C)O[C@]21C
- Control (Oryctolagus cuniculus [17]): 53.8%
- Control (Oryctolagus cuniculus [18]): 25.1%
- Control (Oryctolagus cuniculus [19]): 82.6%
- Control (Oryctolagus cuniculus [20]): 98.6%
- Control (Oryctolagus cuniculus [21]): 50.9%
- IC50 [12]: 60.6 µM
- Control (Oryctolagus cuniculus [22]): 43.5%

Compound: C/C=C(/C)C(=O)O[C@H]1C(C)=C2[C@H]([C@@H]1OC(=O)CCCCC)[C@@](C)(OC(C)=O)C[C@H](OC(=O)CCC)[C@@]1(O)[C@H]2OC(=O)[C@@]1(C)O
- IC50 [1]: 9.8 nM

Compound: C/C=C(/C)C(=O)O[C@H]1C(C)=C2[C@H]([C@@H]1OC(=O)CCCCCCC)[C@@](C)(O)C[C@H](OC(=O)CCCCCCC)[C@@]1(O)[C@H]2OC(O)[C@@]1(C)O (some centres not stated)
- Control (Oryctolagus cuniculus [23]): 68.9%
- Control (Oryctolagus cuniculus [24]): 51.1%
- Control (Oryctolagus cuniculus [5]): 98.4%
- Control (Oryctolagus cuniculus [25]): 21.9%
- Control (Oryctolagus cuniculus [26]): 16.2%
- Control (Oryctolagus cuniculus [27]): 34.6%
- IC50 [1]: 120 nM

Compound: C/C=C(/C)C(=O)O[C@H]1C(C)=C2[C@H]([C@@H]1OC(=O)CCCCCCC)[C@@](C)(OC(C)=O)C[C@H](OC(=O)CCC)[C@@]1(O)[C@H]2OC(=O)[C@@]1(C)O [THAPSIGARGIN]
- IC50 [1]: 9.6 nM

Reference: ChEMBL document CHEMBL1128581, “Structure-activity relationships of analogues of thapsigargin modified at O-11 and O-12” (J Med Chem, 1995)
